From PubChem
Shown are actives, neighbours in structure and some others; about 2.6% of the full set was active somewhere.
PHOSPHO1 block = blocks human PHOSPHO1 phosphatase activity; Q8TCT1; recombinant PHOSPHO1, absorbance phosphatase assay; inhibition, % at 13.3 µM; 290,000 tested, 1.1% active; AID 1565; in the data active = inhibition above about 60%
Target sequence (Q8TCT1 whole entry, looked up): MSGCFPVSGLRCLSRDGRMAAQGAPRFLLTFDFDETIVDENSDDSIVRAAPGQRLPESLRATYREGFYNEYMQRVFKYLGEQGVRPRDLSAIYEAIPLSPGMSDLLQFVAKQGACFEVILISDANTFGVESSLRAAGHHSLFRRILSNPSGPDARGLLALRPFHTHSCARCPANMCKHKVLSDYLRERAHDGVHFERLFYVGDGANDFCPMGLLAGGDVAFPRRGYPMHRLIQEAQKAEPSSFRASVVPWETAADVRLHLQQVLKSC
ARFGAP1 inh = inhibits rat ARF GTPase activating protein 1; Arfgap1-stimulated ARF1 GTP hydrolysis, GDP FP detection; Q62848; 360,000 tested, 0.26% active; inhibition, % at 16.5 µM;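 active = inhibition above a per-plate limit, mean inhibition of low control wells plus 3 SD, cut at about 25% in these data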
Target sequence (Q62848 1-136 limits assumed): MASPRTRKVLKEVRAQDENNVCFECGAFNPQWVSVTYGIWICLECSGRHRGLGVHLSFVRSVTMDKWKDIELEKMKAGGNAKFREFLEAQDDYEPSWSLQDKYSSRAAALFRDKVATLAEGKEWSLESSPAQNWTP
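Repeats: one replicate per compound; assay system: rat Arfgap1 catalytic domain, aa 1-136; times: enzyme reaction 120 min at 25 °C after 20 min preincubation; detection: FP of antibody-bound GDP Alexa 633 tracer, ex 620/em 688 nm; benchmarks: high control wells lacking Arfgap1, low control full reaction with DMSO; reagent: human ARF1(Δ1-17)-GTP substrate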
IMP-1 inhibitor = inhibitors of Pseudomonas aeruginosa IMP-1 metallo-beta-lactamase | inhibition, % at 5.6 µM | AID 1556 | purified IMP-1, nitrocefin hydrolysis, epi-absorbance fluorescence | 290,000 tested, 0.45% active;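 active = inhibition above the mean plus 3 SD of all compounds in the same screening run, cut at about 4.5% in these data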
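System: purified recombinant IMP-1 beta-lactamase. Medium: Zinc- and detergent-supplemented HEPES buffer, pH 7.1. Compound: one 5.6 µM dose […]. Schedule: 15 min preincubation plus 25 min reaction at 25 °C. Technique: Epi-absorbance fluorescence, 480 nm excitation, 530 nm emission.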
VIM-2 inh = inhibitors of Pseudomonas aeruginosa VIM-2 metallo-beta-lactamase; inhibition, % at 5.6 µM; purified VIM-2, nitrocefin hydrolysis, epi-absorbance fluorescence; AID 1527; 290,000 tested, 0.89% active;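 active = inhibition above the mean of all tested compounds plus 3 SD, cutoff set per screening run, cut at about 7.5% in these data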;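 note: red hydrolysis product quenches plate fluorescence so inhibitors raise well fluorescence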
ASAP1 GAP inh = inhibitors of human ASAP1 ArfGAP activity. Q9ULH1. ASAP1-stimulated ARF1 GTP hydrolysis, GDP FP detection. inhibition, % at 16.5 µM. 360,000 tested, 0.19% active; in the data active = inhibition above about 25%
Calb FLC = affects C. albicans growth with fluconazole. C. albicans CaCi-2 (fluconazole-resistant clinical isolate) + fluconazole, Alamar Blue growth, 48 h. growth inhibition, % (no concentration beside the values). 300,000 tested, 0.57% active;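 active = growth inhibition above about 58% in most replicates, limit read from the data, passing the limit was not always enough; inconclusive = exactly half the replicates above a set limit; inactive = most replicates below a set limit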;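 note: all wells also contain fluconazole at 8 µg/ml as a sub-toxic cotreatment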
Numbers stand for hits; - = inactive; ? = inconclusive; . = no result given.

SMILES	PHOSPHO1 block	ARFGAP1 inh	IMP-1 inhibitor	VIM-2 inh	ASAP1 GAP inh	Calb FLC
Cc1ccc(N=c2ssnc2Cl)cc1	101	-	-	-	-	-
CCC1=NN2C(=N)/C(=C\c3ccc(OCCOc4ccc(NC(C)=O)cc4)cc3)C(=O)N=C2S1	-	-	-	10	-	.
CCOC(=O)CN1C(=O)S/C(=C/c2ccc(N3CCCCC3)o2)C1=O	101	-	-	-	-	-
O=C(CSc1nnc2scc(-c3ccccc3)n12)Nc1nsc(-c2ccccc2)n1	66.7	.	-	-	.	-
Cc1ccccc1NC(=O)N(C)[C@H]1C[C@H]2c3[nH]c4c(-c5ccccc5)cccc4c3CCN2C(=O)[C@H]1[C@H](C)O	.	-	.	.	-	.
CC1(C(=O)NCCC#N)CCN1C(=O)C1(c2ccccc2)CCCC1 (configuration not stated)	.	-	.	.	-	.
COC(=O)C[C@@H]1CC[C@H](NC(=O)Nc2cccc(F)c2)[C@@H](CO)O1	.	-	.	.	-	.
CCOC(=O)N[C@H](C(=O)N1CCC[C@H]1C(=O)NCc1ccccc1)C(C)C	.	-	.	.	-	.
CCc1ccccc1OCCOc1ccc(C)cc1OC	60	-	-	-	-	-
COc1ccc(NC(=O)c2cccc3c(-c4ccc(O)c(OC)c4)coc23)cc1	.	-	.	.	-	.
Cc1ccc(-c2csc3nnc(SCC(=O)N4CCN(Cc5ccccc5)CC4)n23)cc1	73.8	-	-	-	-	-
COc1ccc(N2Cc3ccc(C(=O)N/N=C\c4ccc(O)cc4O)cc3C2)cc1	-	.	-	-	.	92.5
O=C(CCc1nnc(CCCCc2ccccc2)o1)NCCN1CCCCC1=O	60.1	-	-	-	-	-
COC(=O)[C@]12C[C@H](CC(=O)N3CCOCC3)C(=O)N(Cc3ccc4c(c3)OCO4)C1=C[C@H](C(C)(C)C)O[C@@H]2C	.	-	.	.	-	.
CCCCn1c(N)c(-c2nc3ccccc3o2)c2c([N+](=O)[O-])nn(C)c(=O)c21	-	-	-	-	-	-
COc1ccc(/C=C(/NC(=O)c2ccccc2)c2nc3ccc(Cl)cc3[nH]2)cc1OC	-	-	-	-	-	70
O=C(OCn1ncc(Cl)c(Cl)c1=O)c1ccc(F)cc1	-	.	-	-	.	107
CC1CCc2c(sc(NC(=O)c3nc4ncccn4n3)c2C#N)C1 (configuration not stated)	-	-	-	-	-	-
Clc1ccc(-c2nnc3n2CCCCS3)cc1	-	-	-	-	-	-
CN1C(=O)N(C)c2ccc(Br)c3cccc1c23	-	-	-	11	-	-
CC(NC(=O)CC1CCCCC1)c1ccccc1 (configuration not stated)	-	-	-	-	-	-
Cc1cc(O)cc(=O)n1-c1cc(C(F)(F)F)cc(C(F)(F)F)c1	.	-	.	.	-	.
CNC(=O)C12CCC(C)(c3nc4cc(C)c(C)cc4nc31)C2(C)C (configuration not stated)	-	-	-	-	-	-
O=C(C[C@H]1CC[C@H](NC(=O)Nc2ccccc2F)[C@@H](CO)O1)NCc1ccc(-c2ccccc2)cc1	.	-	.	.	-	.
C=CCN1C=C(C(=O)OCC)C(=O)CC1	.	-	.	.	-	.
SMILES	PHOSPHO1 block	ARFGAP1 inh	IMP-1 inhibitor	VIM-2 inh	ASAP1 GAP inh	Calb FLC
O=C1OCC2=C1C(c1ccc(F)cc1)c1cc3c(cc1N2)OCO3 (configuration not stated)	-	-	-	-	-	.
Cc1cc(=O)oc(C)c1C(=O)OCC(=O)c1ccc(Cl)c(Cl)c1	-	-	5.3	-	-	-
Nc1nc2c(ncn2[C@@H]2O[C@H](C(=O)NCCc3c[nH]c4ccccc34)[C@@H](O)[C@H]2O)c(=O)[nH]1	.	-	.	.	-	.
CCCCCCCC(=O)O	.	-	.	.	-	.
O=C(O)c1ccccc1C(=O)Nc1nccs1	-	-	-	-	-	-
COc1ccc(Br)cc1/C=N/N1C(=O)CSC1=S	-	-	17	-	-	-
NC(=O)c1ncn([C@@H]2O[C@H](C(=O)N[C@H](Cc3c[nH]c4ccccc34)C(=O)N3CCN(C(=O)N4CCCCC4)CC3)[C@@H](O)[C@H]2O)n1	.	-	.	.	-	.
O=C1c2cccc3cccc(c23)C(=O)N1c1ccc(O)cc1	-	-	-	8.4	-	-
COc1cc(-c2cc(=O)c3ccccc3o2)ccc1O	-	-	-	9.5	-	-
Cc1cc(OCC(=O)NCc2ccccn2)c2c(C)c(C)c(=O)oc2c1	-	-	-	9.0	-	-
CCOC(=O)c1c(NC(C)=O)sc2c(OCC(O)CN(CC)CC)c(Br)ccc12 (configuration not stated)	-	-	-	9.3	-	-
CC(O)CC(C(=O)NNc1ccccc1)C(=O)NNc1ccccc1 (configuration not stated)	-	-	-	-	-	?
CCN(CC)CCN1C(=O)/C(=C\c2ccc(Cl)c([N+](=O)[O-])c2)SC1=Nc1ccc(OC)cc1	-	-	-	8.0	-	-
Cc1ccccc1N1C(=O)CC(Sc2nnc(-c3ccccc3)o2)C1=O (configuration not stated)	81	-	-	-	-	-
Cc1cccc(C)c1NC(=O)C(c1ccnc2ccccc12)n1c(=O)c(-c2ccccc2)nc2ccccc21 (configuration not stated)	.	-	.	.	-	.
Nc1nnc(SCC(=O)Nc2cc(S(=O)(=O)N3CCOCC3)ccc2N2CCCC2)s1	.	-	.	.	-	.
O=C(CN1CCN(CCN2C(=O)c3cccc4cccc(c34)C2=O)CC1)c1ccc(F)cc1	-	-	-	8.9	-	-
O=c1c2ccccc2oc2ccc(NCCCn3ccnc3)cc12	-	-	-	11	-	-
NNC(=O)c1cc(O)c(O)c(O)c1	-	-	-	-	-	95
O=C(COc1cc2oc(=O)c3c(c2cc1Cl)CCCC3)NCc1cccnc1	-	-	-	-	-	-
C=C(C(=O)O)C(CCCCCC)C(=O)O (configuration not stated)	-	-	14	-	-	-
Cn1cc(C(c2ccccn2)c2cn(C)c3ccccc23)c2ccccc21	-	-	-	-	-	94.3
O=C(N/N=C/c1cccc([N+](=O)[O-])c1)c1cccc(Br)c1	-	-	-	-	-	-
CC[C@@H](C)[C@H](CN[C@H](CNC)[C@@H](C)O)NCCc1ccc(OC)cc1	-	-	-	11	-	-
O=C(N/N=C/c1cccc([N+](=O)[O-])c1)c1ccc(Br)cc1	65	-	-	-	-	-
CCN1C(=O)/C(=C2/SC(C)=C(C)N2CC)SC1=S	79.8	-	-	-	-	-
Cn1c(=S)n(/N=C/c2ccc3c(c2)OCO3)c2ccccc21	-	-	-	-	-	.
COC(=O)N1C[C@@H]2Oc3nccnc3O[C@@H]2C[C@@H]1c1ccccc1Br	.	-	.	.	-	.
COc1ccc(-c2nc(CS(=O)CC(=O)NC3CCCCCC3)c(C)o2)cc1 (configuration not stated)	64.9	-	-	-	-	-
CN(c1ccc(NC(=O)CCc2cn(Cc3ccc(Br)cc3)c3ccccc23)cc1)c1ccccn1	.	-	.	.	-	.
